Experimental data taken from ChEMBL document CHEMBL4033652, “Design, synthesis, and pharmacological evaluation of 4-azolyl-benzamide derivatives as novel GPR52 agonists” (Bioorg Med Chem, 2017).

Assays:
[1] = molecular target: T1, G-protein coupled receptor 52 (Homo sapiens, UniProt Q9Y2T5); test: Agonist activity at human GPR52 expressed in CHO cells assessed as increase in cAMP level after 30 mins by AlphaScreen assay; assay type: functional, cell-based
Procedure, shortened: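 CHO cells stably expressing human GPR52 (10,000/well) exposed to compound at various concentrations, 30 min, 37°C, in HBSS with 5 mM HEPES pH 7.6, 0.5% BSA, 100 µM IBMX and 100 µM Ro20-1724. AlphaScreen acceptor/donor beads added overnight at room temperature. Response expressed relative to a reference benzofuran agonist (100%). EC50 from mean curves, n = 2–4, 95% CI.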

[2] = molecular target: T1, G-protein coupled receptor 52; test: Agonist activity at human GPR52 expressed in CHO cells assessed as increase in cAMP level after 30 mins by AlphaScreen assay relative to (N-(2-hydroxyethyl)-3-(2-(3-(trifluoromethyl)benzyl)-1-benzofuran-4-yl)benzamide); assay type: functional, cell-based
Procedure, shortened: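 CHO cells stably expressing human GPR52, 10,000 cells per well, exposed to compound 30 min at 37°C in HBSS with 5 mM HEPES pH 7.6, 0.5% BSA, 100 µM IBMX and 100 µM Ro20-1724. cAMP measured by AlphaScreen with acceptor and biotinylated donor beads after overnight room-temperature incubation. Emax set relative to the reference benzofuran benzamide (100%). EC50 taken from mean curves, n = 2–4, with 95% CI.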

[3] = Oral bioavailability in Sprague-Dawley rat at 1 mg/kg administered as cassette dose by LC-MS/MS analysis; assay type: ADME, organism-based; details: in vivo
Procedure, shortened: (§1)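 Cassette dosing in non-fasted male SD rats (n = 3): i.v. 0.1 mg/kg or p.o. 1 mg/kg. Plasma prepared from blood, deproteinized, centrifuged, supernatant measured by LC/MS/MS. AUC taken over 0–8 h.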

[4] = AUC (0 to 8 hrs) in Sprague-Dawley rat at 1 mg/kg, po administered as cassette dose by LC-MS/MS analysis; assay type: ADME, organism-based; design: time < 8 hr, dose 1 mg/kg, route oral; details: in vivo; procedure, shortened: as §1
[5] = Total clearance in Sprague-Dawley rat at 0.1 mg/kg, iv or 1 mg/kg, po administered as cassette dose by LC/MS/MS analysis; assay type: ADME, organism-based; details: in vivo; procedure, shortened: as §1

T1 sequence (Q9Y2T5 whole entry): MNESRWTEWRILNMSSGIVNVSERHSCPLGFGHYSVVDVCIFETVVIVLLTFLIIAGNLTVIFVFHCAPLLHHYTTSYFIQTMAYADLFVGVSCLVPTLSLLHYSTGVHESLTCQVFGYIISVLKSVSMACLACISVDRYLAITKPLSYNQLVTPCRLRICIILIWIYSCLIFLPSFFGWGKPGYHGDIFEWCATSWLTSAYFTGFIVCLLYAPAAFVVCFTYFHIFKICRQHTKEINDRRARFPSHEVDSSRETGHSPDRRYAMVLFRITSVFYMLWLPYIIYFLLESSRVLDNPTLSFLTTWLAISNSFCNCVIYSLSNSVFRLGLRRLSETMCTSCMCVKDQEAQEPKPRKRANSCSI

| EC50 [1] [nM] | Emax [2] [%] | bioavailability [3] [%] | AUC(0-t) at 8 h [4] [ng·h/mL] | clearance [5] [mL/min/kg] | SMILES |
| --- | --- | --- | --- | --- | --- |
| 23 | 123 | 30.5 | 155 | 32.9 | Cc1cc(-c2cc(Cc3cc(F)cc(C(F)(F)F)c3)nn2C)ccc1C(N)=O |
| 73 | 86 |  |  |  | Cc1cc(-c2sc(Cc3cccc(C(F)(F)F)c3)nc2C)ccc1C(N)=O |
| 59 | 107 | 28.4 | 268 | 18.8 | Cc1cc(-n2cc(Cc3cc(F)cc(C(F)(F)F)c3)nc2C)ccc1C(N)=O |
| 260 | 75 |  |  |  | Cc1cc(-c2sc(Cc3cccc(F)c3)nc2C)ccc1C(N)=O |
| 210 | 60 |  |  |  | Cc1cc(-c2sc(Cc3ccc(Cl)cc3)nc2C)ccc1C(N)=O |
| 11 | 93 | 14 | 60.5 | 39.5 | Cc1cc(-c2sc(Cc3cc(F)cc(C(F)(F)F)c3)nc2C)ccc1C(N)=O |
| 130 | 75 |  |  |  | Cc1cc(-c2sc(Cc3cccc(Cl)c3)nc2C)ccc1C(N)=O |
| 370 | 63 |  |  |  | Cc1nc(Cc2cccc(C(F)(F)F)c2)sc1-c1ccc(C(N)=O)c(C(C)C)c1 |
| 25 | 88 |  |  |  | Cc1cc(-c2sc(Cc3cc(F)cc(Cl)c3)nc2C)ccc1C(N)=O |
| 170 | 88 |  |  |  | COc1cc(-c2sc(Cc3cccc(C(F)(F)F)c3)nc2C)ccc1C(N)=O |
| 160 | 85 |  |  |  | COc1cccc(Cc2nc(C)c(-c3ccc(C(N)=O)c(C)c3)s2)c1 |
